The record followed here is ChEMBL document CHEMBL1123815, “Heteroarotinoids. Synthesis, characterization, and biological activity in terms of an assessment of these systems to inhibit the induction of ornithine decarboxylase activity and to induce terminal differentiation of HL-60 cells” (J Med Chem, 1987).

Common to all, as to assay type: functional
In test [1] the target is T1, Ornithine decarboxylase (Mus musculus) (UniProt P00860).
T1 sequence (whole entry): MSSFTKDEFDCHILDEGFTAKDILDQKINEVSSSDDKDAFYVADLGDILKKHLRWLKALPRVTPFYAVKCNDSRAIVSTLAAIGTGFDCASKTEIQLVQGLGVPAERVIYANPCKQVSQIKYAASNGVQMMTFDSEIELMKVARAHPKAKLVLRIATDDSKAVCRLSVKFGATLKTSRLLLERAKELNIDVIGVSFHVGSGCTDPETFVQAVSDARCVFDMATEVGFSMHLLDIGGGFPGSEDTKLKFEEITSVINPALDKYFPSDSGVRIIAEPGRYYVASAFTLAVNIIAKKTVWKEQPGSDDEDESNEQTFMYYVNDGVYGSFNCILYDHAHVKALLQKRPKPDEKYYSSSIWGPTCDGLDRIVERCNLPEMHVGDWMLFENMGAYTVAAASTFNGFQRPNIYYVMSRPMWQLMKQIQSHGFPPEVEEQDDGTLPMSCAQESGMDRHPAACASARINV
The test can be described thus: Inhibition of TPA induced ODC(Ornithine decarboxylase) activity in mice epidermis at 34 nmol in the presence of TPA. Summed up:
(§1)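 Mouse epidermis in vivo: retinoid applied to shaved back 1 h before topical 10 nmol TPA. Mice killed 5 h after TPA. Epidermis separated, homogenized and centrifuged at 30000 g. Soluble ODC activity measured as nmol CO2 released per 30 or 60 min per mg protein. Values are mean ± SE of three groups of three mice. Percent inhibition = (acetone+TPA ODC − retinoid ODC)/(acetone+TPA ODC) × 100.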

For test [2], the target named is T1, Ornithine decarboxylase (Mus musculus). Briefly: Inhibition of TPA induced ODC(Ornithine decarboxylase) activity in mice epidermis at 34 nmol in the presence of TPA compared to control value. The method in brief: as §1
Test [3] has the same target. The test can be described thus: Inhibition of TPA induced ODC(Ornithine decarboxylase) activity in mice epidermis at 0 nmol in the presence of acetone+TPA. The method in brief: as §1
For test [4] the target is unchanged. Briefly: Inhibition of TPA induced ODC(Ornithine decarboxylase) activity in mice epidermis at 34 nmol in the presence of trans-retinoic acid + TPA. The method in brief: as §1
The target is the same in test [5]. The test can be described thus: Inhibition of TPA induced ODC(Ornithine decarboxylase) activity in mice epidermis at 34 nmol in the presence of trans-retinoic acid + TPA compared to control value. Summed up:
as §1

Test [6] shares this target. Briefly: Inhibition of TPA induced ODC(Ornithine decarboxylase) activity in mice epidermis at 17 nmol in the presence of 13-cis-retinoic acid + TPA. Summed up:
as §1

The target is the same in test [7]. Briefly: Inhibition of TPA induced ODC(Ornithine decarboxylase) activity in mice epidermis at 17 nmol in the presence of TPA. Summed up: as §1
Test [8] has the same target. Briefly: Inhibition of TPA induced ODC(Ornithine decarboxylase) activity in mice epidermis at 0 nmol in the presence of acetone. Summed up: as §1
Test [9] shares this target. Briefly: Inhibition of TPA induced ODC(Ornithine decarboxylase) activity in mice epidermis at 0 nmol in the presence of acetone + TPA. Summed up:
as §1

For test [10] the target is unchanged. The test can be described thus: Inhibition of TPA induced ODC(Ornithine decarboxylase) activity in mice epidermis at 17 nmol in the presence of 13-cis-retinoic acid + TPA compared to control value. The method in brief:
as §1

For test [11] the target is unchanged. The test can be described thus: Inhibition of TPA induced ODC(Ornithine decarboxylase) activity in mice epidermis at 17 nmol in the presence of TPA compared to control value. The method in brief:
as §1

For test [12] the target is unchanged. The test can be described thus: Inhibition of TPA induced ODC(Ornithine decarboxylase) activity in mice epidermis at 0 nmol in the presence of acetone+ TPA. Summed up:
as §1

Molecules are shown by their SMILES.

Take `C/C(=C\c1ccc(C#N)cc1)c1ccc2c(c1)C(C)(C)CCO2`: the ODC activity ((nM of CO2) hr-1 (mg of protein)-1) in [1] came to 1.77. In test [2], the inhibition was 0%.

For `C/C(=C\c1ccc(C=O)cc1)c1ccc2c(c1)C(C)(C)CCO2`, the ODC activity ((nM of CO2) hr-1 (mg of protein)-1) in [1] turned out to be 3.5. The inhibition in [2] came out at 34%.

On to `C/C(=C\c1ccc(CO)cc1)c1ccc2c(c1)C(C)(C)CCO2`, for which the ODC activity in test [3] was 5.3; in test [4], 1. Further, the ODC activity ((nM of CO2) hr-1 (mg of protein)-1) in test [1] was determined as 1.7. Besides, the results for the inhibition in test [2] and in test [5] were 68% and 81%, respectively.

For `CC(/C=C/C=C(\C)c1ccc2c(c1)C(C)(C)CCO2)=C\C(=O)O`, the ODC activity ((nM of CO2) hr-1 (mg of protein)-1) in [1] stood at 1.4. Moreover, the inhibition in [2] stood at 74%.

For the compound `CC(/C=C/C=C(\C)c1ccc2c(c1)C(C)(C)CCS2)=C\C(=O)OCCN1C(=O)c2ccccc2C1=O`, the ODC activity ((nM of CO2) hr-1 (mg of protein)-1) in test [1] is 0.97. In addition, the inhibition in test [2] is 42%.

`COC(=O)c1ccc(/C=C(\C)c2ccc3c(c2)C(C)(C)CO3)cc1`: in [1], the ODC activity ((nM of CO2) hr-1 (mg of protein)-1) turned out to be 1.5. Besides, the inhibition in test [2] stood at 72%.

As to `CC(/C=C/C=C(\C)c1ccc2c(c1)C(C)(C)CCS2)=C\C(=O)O`, the ODC activity ((nM of CO2) 30min-1 (mg of protein)-1) in test [6] is 0.1; in test [7], 0.1; in test [8], 0; in test [9], 0.9. The inhibition in [10] and in test [11] was 89% in each case.

Take `COC(=O)c1ccc(/C=C(\C)c2ccc3c(c2)C(C)(C)CCO3)cc1`: the ODC activity ((nM of CO2) hr-1 (mg of protein)-1) came to 0.14 in [6], 0.95 in test [1] and 1.67 in test [12]. The inhibition was determined as 92% in test [10] and 43% in test [2].

Take `CCOC(=O)/C=C(C)/C=C/C=C(\C)c1ccc2c(c1)C(C)(C)CCS2`: the ODC activity ((nM of CO2) 30min-1 (mg of protein)-1) in test [7] and in test [8] was 0 throughout. The inhibition in test [11] is 100%.
